The record followed here is ChEMBL document CHEMBL1153089, “Synthesis, antibacterial activities and molecular docking studies of peptide and Schiff bases as targeted antibiotics” (Bioorg Med Chem, 2009).

Values after ≈ are worked out from the molar mass of the structure shown. Where only a bound is given, the exact number is not on record here.

The target of experiment [1] is T1, 3-oxoacyl-[acyl-carrier-protein] synthase 3 (Escherichia coli, UniProt C3TDZ2).
T1 sequence (C3TDZ2 whole entry): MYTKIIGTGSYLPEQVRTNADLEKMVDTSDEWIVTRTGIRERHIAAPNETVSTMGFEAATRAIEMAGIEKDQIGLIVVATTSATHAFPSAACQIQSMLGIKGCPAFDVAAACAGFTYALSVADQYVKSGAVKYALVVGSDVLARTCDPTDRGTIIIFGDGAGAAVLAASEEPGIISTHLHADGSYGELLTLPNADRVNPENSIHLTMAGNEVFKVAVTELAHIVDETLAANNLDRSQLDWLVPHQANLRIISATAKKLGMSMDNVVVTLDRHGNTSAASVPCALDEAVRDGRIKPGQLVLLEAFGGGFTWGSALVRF
The experiment is described as follows: Inhibition of Escherichia coli Beta-ketoacyl-ACP synthase III expressed in Escherichia coli BL21 (DE3) by liquid scintillation counting. The procedure, abridged: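 His-tagged E. coli KAS III from pET30 in BL21(DE3), purified on Ni-NTA and stored in 20 mM Tris pH 7.6, 100 mM NaCl, 1 mM DTT, 20% glycerol. The radiometric assay precipitated product with ice-cold 10% TCA and redissolved it in 0.5 M NaOH. ³H incorporation was counted by liquid scintillation. Inhibitors were added from DMSO stock, with final DMSO ≤2%. IC50 was determined.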

The test system of the next experiment is Escherichia coli. The experiment is described as follows: Antimicrobial activity against Escherichia coli ATCC 35218 after 24 hrs by MTT assay. Particulars: ATCC 35218, 24 h. The format is functional. The gist of the method: (§1)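 MIC by broth microdilution in Mueller–Hinton medium. Compounds were serially diluted in DMSO in the medium. Inoculum was about 10⁵ cfu/mL. Plates were incubated at 37 °C for 24 h. MIC was read visually with MTT colorimetric staining.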
(Tetrazolium assays rely on reduction of a dye to a coloured formazan, in cell work by metabolically active cells.)

The test system of the next experiment is Bacillus subtilis. Kind of experiment: Antimicrobial activity against Bacillus subtilis ATCC 6633 after 24 hrs by MTT assay. The note with it: ATCC 6633, 24 h. It is filed as functional. The procedure, abridged: as §1
In another experiment the test system is Pseudomonas aeruginosa. Kind of experiment: Antimicrobial activity against Pseudomonas aeruginosa ATCC 13525 after 24 hrs by MTT assay. The format is functional. Particulars: ATCC 13525, 24 h. The gist of the method:
as §1

The subject of another experiment is Staphylococcus aureus. Kind of experiment: Antimicrobial activity against Staphylococcus aureus ATCC 6538 after 24 hrs by MTT assay. Particulars: ATCC 6538, 24 h. The format is functional. The gist of the method: as §1

In the case of `Oc1ccccc1/C=N/CCCCCC/N=C/c1ccccc1O`, in experiment [1], the IC50 (in general, the concentration needed to halve the response being measured) is 44.6 µM.
The compound `O=C(NCCCCCCNC(=O)c1ccccc1O)c1ccccc1O` gave an IC50 in experiment [1] above 140 µM.
The same measure, in the same setting: for `O=C(NCCCNC(=O)c1ccccc1O)c1ccccc1O` the value was 41.8 µM.
For the compound `O=C(NCC/N=C/c1cc(I)ccc1O)c1ccccc1O`, the MIC (as a rule, the least concentration at which growth counts as inhibited) against Escherichia coli is 25 µg/mL (≈ 60.9 µM); in the experiment on Bacillus subtilis, above 50 µg/mL; against Pseudomonas aeruginosa, above 50 µg/mL; with Staphylococcus aureus, 25 µg/mL (≈ 60.9 µM). Half-maximal inhibition in experiment [1] (IC50) was put at 2.75 µM.
With `O=C(NCC/N=C/c1cc(Cl)cc(Cl)c1O)c1ccccc1O`, the minimal inhibitory concentration (MIC) against Escherichia coli is 1.56 µg/mL (≈ 4.42 µM); in the experiment on Bacillus subtilis, 3.13 µg/mL (≈ 8.86 µM); in the experiment on Pseudomonas aeruginosa, above 50 µg/mL; against Staphylococcus aureus, above 50 µg/mL. Moreover, in experiment [1], the IC50 is 7.08 µM.
Take `O=C(NCCCC/N=C/c1cc(Br)ccc1O)c1ccccc1O`: in experiment [1], the IC50 was 16 µM.
Regarding `O=C(NCCCCCC/N=C/c1cc(F)ccc1O)c1ccccc1O`, in experiment [1], the IC50 was 112 µM.
For `Oc1ccccc1/C=N/CCC/N=C/c1ccccc1O`, 43.4 µM corresponded to half-maximal inhibition in experiment [1] (IC50).
Compound `O=C(NCC/N=C/c1cc(Br)ccc1O)c1ccccc1O` gave an IC50 in experiment [1] of 17.1 µM.
In turn, `O=C(NCCCC/N=C/c1cc(F)ccc1O)c1ccccc1O` showed an IC50 in experiment [1] of 19.2 µM.
In the case of `O=C(NCC/N=C/c1cc(Cl)ccc1O)c1ccccc1O`, in experiment [1], inhibition was half-maximal at 8.69 µM (IC50).
The same measure, in the same setting: for `O=C(NCCCCNC(=O)c1ccccc1O)c1ccccc1O` the value was 38.3 µM; for `Oc1ccccc1/C=N/CCCC/N=C/c1ccccc1O`, 44 µM.
Still for that read-out and setting: for `O=C(NCCCCCC/N=C/c1cc(Cl)cc(Cl)c1O)c1ccccc1O` the value was above 122 µM.
On to `O=C(NCC/N=C/c1cc(Br)cc(Br)c1O)c1ccccc1O`, for which the minimum inhibitory concentration (MIC) came out at 6.25 µg/mL (≈ 14.1 µM) with Escherichia coli, 1.56 µg/mL (≈ 3.53 µM) in the experiment on Bacillus subtilis, 12.5 µg/mL (≈ 28.3 µM) against Pseudomonas aeruginosa and 12.5 µg/mL (≈ 28.3 µM) with Staphylococcus aureus. In experiment [1], this compound had an IC50 of 1.22 µM.
The compound `O=C(NCC/N=C/c1cc(I)cc(I)c1O)c1ccccc1O` showed an IC50 in experiment [1] of 23.7 µM.
In turn, `O=C(NCCCCCC/N=C/c1cc(Br)ccc1O)c1ccccc1O` had a concentration for half-maximal inhibition (IC50) in experiment [1] of 29.9 µM.
Consider `O=C(NCCC/N=C/c1c(O)ccc2ccccc12)c1ccccc1O`, for which the MIC is above 50 µg/mL with Escherichia coli, 25 µg/mL (≈ 71.8 µM) in the experiment on Bacillus subtilis, 12.5 µg/mL (≈ 35.9 µM) in the experiment with Pseudomonas aeruginosa and 25 µg/mL (≈ 71.8 µM) against Staphylococcus aureus. Besides, the concentration for half-maximal inhibition (IC50) in experiment [1] was 8.61 µM.
For the compound `Oc1ccccc1/C=N/CC/N=C/c1ccccc1O`, the IC50 in experiment [1] was above 186 µM.
`O=C(NCCC/N=C/c1ccccc1O)c1ccccc1O`: the IC50 in experiment [1] was 41.9 µM.
`O=C(NCCCCCC/N=C/c1ccccc1O)c1ccccc1O` showed an IC50 in experiment [1] of 65.1 µM.
In experiment [1], `O=C(NCCCCCC/N=C/c1cc(Br)cc(Br)c1O)c1ccccc1O` had an IC50 of 12.5 µM.
`O=C(NCCCCCC/N=C/c1cc(I)cc(I)c1O)c1ccccc1O`: the IC50 in experiment [1] is 25.8 µM.
In turn, `O=C(NCCCCCC/N=C/c1c(O)ccc2ccccc12)c1ccccc1O` returned an IC50 in experiment [1] above 128 µM.
In the case of `O=C(NCCC/N=C/c1cc(Cl)cc(Cl)c1O)c1ccccc1O`, the IC50 in experiment [1] was 7.49 µM.
Consider `O=C(NCCC/N=C/c1cc(Br)cc(Br)c1O)c1ccccc1O`, for which the IC50 in experiment [1] is 13.8 µM.
Still for that read-out and setting: for `O=C(NCC/N=C/c1ccccc1O)c1ccccc1O` the value was 25.5 µM.
Regarding `O=C(NCCC/N=C/c1cc(F)ccc1O)c1ccccc1O`, the MIC was determined as 3.13 µg/mL (≈ 9.89 µM) in the experiment with Escherichia coli, 25 µg/mL (≈ 79 µM) against Bacillus subtilis, 1.56 µg/mL (≈ 4.93 µM) against Pseudomonas aeruginosa and 1.56 µg/mL (≈ 4.93 µM) with Staphylococcus aureus. The compound also had an IC50 in experiment [1] of 5.56 µM.
In experiment [1], `O=C(NCC/N=C/c1c(O)ccc2ccccc12)c1ccccc1O` had an IC50 of 29.2 µM.
`O=C(NCCNC(=O)c1ccccc1O)c1ccccc1O`: the IC50 in experiment [1] was 55 µM.
`O=C(NCCCCCC/N=C/c1cc(I)ccc1O)c1ccccc1O` showed a half-inhibitory concentration (IC50) in experiment [1] of 56.9 µM.
Turning to `O=C(NCCC/N=C/c1cc(I)cc(I)c1O)c1ccccc1O`, in experiment [1], inhibition was half-maximal at 23.5 µM (IC50).
Consider `O=C(NCCC/N=C/c1cc(I)ccc1O)c1ccccc1O`, for which the MIC against Escherichia coli is 3.13 µg/mL (≈ 7.38 µM); with Bacillus subtilis it was 25 µg/mL (≈ 58.9 µM); against Pseudomonas aeruginosa it was 6.25 µg/mL (≈ 14.7 µM); against Staphylococcus aureus, above 50 µg/mL. In experiment [1], this compound had an IC50 of 3.54 µM.
Regarding `O=C(NCC/N=C/c1cc(F)ccc1O)c1ccccc1O`, in experiment [1], the IC50 is 34.2 µM.
With `O=C(NCCCC/N=C/c1ccccc1O)c1ccccc1O`, the IC50 in experiment [1] is 43.4 µM.
Take `O=C(NCCC/N=C/c1cc(Br)ccc1O)c1ccccc1O`: the MIC was 0.39 µg/mL (≈ 1.03 µM) with Escherichia coli, 1.56 µg/mL (≈ 4.14 µM) with Bacillus subtilis, 3.13 µg/mL (≈ 8.3 µM) in the experiment with Pseudomonas aeruginosa and 3.13 µg/mL (≈ 8.3 µM) in the experiment with Staphylococcus aureus. This compound also gave an IC50 in experiment [1] of 0.875 µM.
Compound `O=C(NCCCC/N=C/c1cc(Cl)cc(Cl)c1O)c1ccccc1O` had an IC50 in experiment [1] of 7.74 µM.
Compound `O=C(NCCCC/N=C/c1cc(Br)cc(Br)c1O)c1ccccc1O` gave an IC50 in experiment [1] of 6.61 µM.
In turn, `O=C(NCCCC/N=C/c1cc(I)cc(I)c1O)c1ccccc1O` gave an IC50 in experiment [1] of 11.1 µM.
For the compound `O=C(NCCCC/N=C/c1c(O)ccc2ccccc12)c1ccccc1O`, the half-maximal inhibitory concentration (IC50) in experiment [1] is 8.55 µM.
`O=C(NCCCC/N=C/c1cc(Cl)ccc1O)c1ccccc1O`: the MIC against Escherichia coli was above 50 µg/mL; with Bacillus subtilis it was 25 µg/mL (≈ 72.1 µM); with Pseudomonas aeruginosa, 12.5 µg/mL (≈ 36 µM); in the experiment with Staphylococcus aureus, 25 µg/mL (≈ 72.1 µM). This compound also gave an IC50 in experiment [1] of 6.69 µM.
In the case of `O=C(NCCCCCC/N=C/c1cc(Cl)ccc1O)c1ccccc1O`, the IC50 in experiment [1] was 26.7 µM.
Consider `O=C(NCCC/N=C/c1cc(Cl)ccc1O)c1ccccc1O`, for which the MIC against Escherichia coli was 25 µg/mL (≈ 75.1 µM); against Bacillus subtilis it was above 50 µg/mL; in the experiment on Pseudomonas aeruginosa, above 50 µg/mL; in the experiment on Staphylococcus aureus, above 50 µg/mL. Besides, it took 4.93 µM to reach half-maximal inhibition in experiment [1] (IC50).
`O=C(NCCCC/N=C/c1cc(I)ccc1O)c1ccccc1O`: the minimal inhibitory concentration (MIC) is 6.25 µg/mL (≈ 14.3 µM) against Escherichia coli, 1.56 µg/mL (≈ 3.56 µM) against Bacillus subtilis, 3.13 µg/mL (≈ 7.14 µM) against Pseudomonas aeruginosa and above 50 µg/mL in the experiment with Staphylococcus aureus. The compound also showed an IC50 in experiment [1] of 1.48 µM.
